The source made the active and inactive calls. The calls are words filed in the database; no cut-off is given here.
What was measured:
[1] = molecular target: T1, Sphingosine kinase 2 (Homo sapiens) (UniProt Q9NRA0); assay: Inhibition of recombinant human SphK2 transfected in HEK293T cells at 0.3 uM using D-erythro-sphingosine as substrate incubated for 20 mins in presence of [gamma32P]-ATP by liquid scintillation counting method relative to control; type: cell-based
T1 sequence (whole entry): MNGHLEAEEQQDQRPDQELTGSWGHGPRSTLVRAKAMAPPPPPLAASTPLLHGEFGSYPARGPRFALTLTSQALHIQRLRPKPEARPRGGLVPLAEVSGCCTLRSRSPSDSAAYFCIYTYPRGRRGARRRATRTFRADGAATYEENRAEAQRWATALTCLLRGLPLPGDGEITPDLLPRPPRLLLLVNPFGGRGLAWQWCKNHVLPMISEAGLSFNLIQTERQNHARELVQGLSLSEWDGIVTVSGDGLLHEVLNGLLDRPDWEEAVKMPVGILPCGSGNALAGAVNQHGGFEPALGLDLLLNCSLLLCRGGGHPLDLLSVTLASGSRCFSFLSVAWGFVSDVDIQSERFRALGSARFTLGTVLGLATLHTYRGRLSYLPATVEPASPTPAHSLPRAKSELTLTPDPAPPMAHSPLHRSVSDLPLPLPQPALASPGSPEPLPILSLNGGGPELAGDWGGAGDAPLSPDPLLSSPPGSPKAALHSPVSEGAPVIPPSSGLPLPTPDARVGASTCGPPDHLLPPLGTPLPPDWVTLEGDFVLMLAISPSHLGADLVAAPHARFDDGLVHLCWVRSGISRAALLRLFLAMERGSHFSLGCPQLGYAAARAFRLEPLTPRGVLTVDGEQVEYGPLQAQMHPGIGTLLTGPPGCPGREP
Procedure, shortened: (§1)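 Human SphK2 recombinant protein isolated from cell lysate. Reaction contained 10 μM sphingosine and 250 μM γ-[32P]ATP, with or without inhibitor. Product was read by scintillation counting. Activity is expressed as % of the no-inhibitor control. Compounds were tested at 1.0 and 0.3 μM in triplicate.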

[2] = molecular target: T1, Sphingosine kinase 2 (Homo sapiens); assay: Inhibition of recombinant human SphK2 transfected in HEK293T cells at 1 uM using D-erythro-sphingosine as substrate incubated for 20 mins in presence of [gamma32P]-ATP by liquid scintillation counting method relative to control; procedure, shortened: as §1
[3] = molecular target: T2, Sphingosine kinase 2 (Homo sapiens, UniProt Q9NRA0); assay: Inhibition of recombinant human SphK2 expressed in baculovirus infected Sf9 cells assessed as decrease in [33P]S1P production using varying level of D-erythro-sphingosine as substrate in presence of [gamma33P]-ATP by scintillation proximity assay
T2 sequence (Q9NRA0 whole entry): T1 sequence (whole entry)

[4] = system: Mus musculus; assay: In vivo inhibition of SphK2 in C57BL/6 mouse assessed as Cmax required for two-fold increase in sphingosine-1-phosphate level in blood at 10 mg/kg, ip administered as single dose measured after 4 hrs by LC-MS/MS analysis; type: functional, organism-based; set-up: dose 10 mg/kg
Procedure, shortened: (§2)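 Male C57BL/6 mice, 8–10 weeks old, received a single i.p. dose of vehicle or 10 mg/kg inhibitor in 2% hydroxypropyl-β-cyclodextrin. Retro-orbital whole blood was taken at 0.5, 1, 2, 4, 6 and 8 h. 10 μL of blood was analysed by LC/MS for S1P and compound. Groups were compared to vehicle by unpaired t-test.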

[5] = system: Mus musculus; assay: In vivo inhibition of SphK2 in C57BL/6 mouse assessed as increase in sphingosine-1-phosphate level in blood at 10 mg/kg, ip administered as single dose and measured at 4 hrs post-treatment by LC-MS/MS analysis relative to control; type: functional
Procedure, shortened: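 Male C57BL/6 mice, 8–10 weeks old, given one i.p. injection of 10 mg/kg or vehicle (2% hydroxypropyl-β-cyclodextrin). Whole blood taken from the retro-orbital sinus at 0.5, 1, 2, 4, 6 and 8 h. 10 μL of blood processed for S1P by LC-MS/MS. S1P compared with vehicle-injected controls by unpaired t-test.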

[6] = system: Mus musculus; assay: In vivo inhibition of SphK2 in C57BL/6 mouse assessed as increase in sphingosine-1-phosphate level in blood at 10 mg/kg, ip administered as single dose and measured upto 6 hrs post-treatment by LC-MS/MS analysis; type: functional, organism-based; procedure, shortened: as §2
[7] = system: Saccharomyces cerevisiae; assay: Toxicity against Saccharomyces cerevisiae KYA1 assessed as cell death at >3 uM incubated for 24 to 48 hrs; type: organism-based; settings: in vivo
[8] = molecular target: T3, Sphingosine kinase 2 (Mus musculus, UniProt Q9JIA7); assay: Inhibition of recombinant mouse SphK2 expressed in baculovirus infected Sf9 insect cells using D-erythro-sphingosine as substrate measured after 30 mins in presence of [gamma32P]-ATP by liquid scintillation counting method
T3 sequence (Q9JIA7 whole entry): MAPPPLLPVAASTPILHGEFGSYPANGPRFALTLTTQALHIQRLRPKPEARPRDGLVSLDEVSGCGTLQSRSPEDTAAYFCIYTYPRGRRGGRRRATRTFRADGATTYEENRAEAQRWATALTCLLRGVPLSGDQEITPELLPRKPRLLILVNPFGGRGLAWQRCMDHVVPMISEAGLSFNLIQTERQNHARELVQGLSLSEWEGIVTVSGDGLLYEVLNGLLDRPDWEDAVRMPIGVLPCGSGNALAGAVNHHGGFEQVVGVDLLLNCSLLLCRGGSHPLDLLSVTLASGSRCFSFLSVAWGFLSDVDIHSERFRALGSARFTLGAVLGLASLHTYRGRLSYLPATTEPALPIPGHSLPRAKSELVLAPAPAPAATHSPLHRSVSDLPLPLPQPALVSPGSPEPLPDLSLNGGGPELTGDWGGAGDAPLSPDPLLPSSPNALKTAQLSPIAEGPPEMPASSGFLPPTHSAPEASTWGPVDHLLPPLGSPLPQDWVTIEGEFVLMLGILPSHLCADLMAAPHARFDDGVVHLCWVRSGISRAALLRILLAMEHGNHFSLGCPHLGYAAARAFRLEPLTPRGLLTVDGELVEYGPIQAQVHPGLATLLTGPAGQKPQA

[9] = system: Rattus norvegicus; assay: Decrease in sphingosine-1-phosphate level in rat blood at 10 mg/kg relative to control; type: functional

SMILES	inhibition [1]	further results
N=C(N)N1CCC[C@H]1c1nc(-c2ccc(OCc3ccc(C(F)(F)F)cc3)c(-c3ccccc3)c2)no1	28%	–
N=C(N)N1CCC[C@H]1c1nc(-c2ccc(OCc3ccc(C(F)(F)F)cc3)cc2Cl)no1	40%	–
Cc1cc(-c2noc([C@@H]3CCCN3C(=N)N)n2)ccc1OCc1ccc(C(F)(F)F)cc1	3%	–
Cl.N=C(N)N1CCC[C@H]1c1nc(-c2ccc(OCc3ccc(C(F)(F)F)cc3)c(C(F)(F)F)c2)no1	65%	inhibition [2]: 77%; Ki [3]: 89 nM; Cmax [4]: 8 µM; fold change (FC) [5]: 2; inhibition [6]: Active; Activity [7]: Toxic
Cl.N=C(N)N1CCC[C@H]1c1nc(-c2ccc(OCc3ccc(C(F)(F)F)cc3)c(C3CC3)c2)no1	52%	Ki [3]: 186 nM; Activity [7]: Toxic
CCCCCCCCOc1ccc(-c2noc([C@@H]3CCCN3C(=N)N)n2)cc1C(F)(F)F	–	Ki [8]: 400 nM
N=C(N)N1CCC[C@H]1c1nc(-c2ccc(OCc3ccc(C(F)(F)F)cc3)cc2C(F)(F)F)no1	35%	–
N=C(N)N1CCC[C@H]1c1nc(-c2ccc(OCc3ccc(C(F)(F)F)cc3)c(-c3ccc(F)cc3)c2)no1	31%	–
CC(C)(C)c1cc(-c2noc([C@@H]3CCCN3C(=N)N)n2)ccc1OCc1ccc(C(F)(F)F)cc1.Cl	66%	Ki [3]: 197 nM; Activity [7]: Toxic
N=C(N)N1CCC[C@H]1c1nc(-c2ccc(OCc3ccc(C(F)(F)F)cc3)cc2)no1	2%	–
CCCCCCCCc1ccc(-c2noc(C[C@@H]3CCCN3C(=N)N)n2)cc1	–	inhibition in vivo at 10 mg/kg [9]: 80%
N=C(N)N1CCC[C@H]1c1nc(-c2ccc(OCc3ccc(C(F)(F)F)cc3)c(Br)c2)no1	24%	–
CCCc1cc(-c2noc([C@@H]3CCCN3C(=N)N)n2)ccc1OCc1ccc(C(F)(F)F)cc1.Cl	60%	Ki [3]: 201 nM; Activity [7]: Toxic
CCCCCCCCOc1ccc(-c2noc([C@@H]3CCCN3C(=N)N)n2)cc1	3%	inhibition [2]: 8%
N=C(N)N1CCC[C@H]1c1nc(-c2ccc(OCc3ccc(C(F)(F)F)cc3)c(-c3ccncc3)c2)no1	8%	–
Cc1cc(-c2noc([C@@H]3CCCN3C(=N)N)n2)cc(C)c1OCc1ccc(C(F)(F)F)cc1	23%	–
N=C(N)N1CCC[C@H]1c1nc(-c2ccc(OCc3ccc(C(F)(F)F)cc3)c(-c3ccc(C(F)(F)F)cc3)c2)no1	12%	–
N=C(N)N1CCC[C@H]1c1nc(-c2ccc(OCc3ccc(C(F)(F)F)cc3)c([N+](=O)[O-])c2)no1	33%	–
C=CCc1cc(-c2noc([C@@H]3CCCN3C(=N)N)n2)ccc1OCc1ccc(C(F)(F)F)cc1.Cl	59%	Activity [7]: Toxic
CC(C)c1cc(-c2noc([C@@H]3CCCN3C(=N)N)n2)ccc1OCc1ccc(C(F)(F)F)cc1.Cl	67%	Ki [3]: 192 nM; Activity [7]: Toxic
N=C(N)N1CCC[C@H]1c1nc(-c2ccc(OCc3ccc(C(F)(F)F)cc3)c(F)c2)no1	23%	–
COc1cc(-c2noc([C@@H]3CCCN3C(=N)N)n2)ccc1OCc1ccc(C(F)(F)F)cc1	15%	–
N=C(N)N1CCC[C@H]1c1nc(-c2ccc(OCc3ccc(C(F)(F)F)cc3)c(Cl)c2)no1	33%	–
CCc1cc(-c2noc([C@@H]3CCCN3C(=N)N)n2)ccc1OCc1ccc(C(F)(F)F)cc1.Cl	42%	Activity [7]: Toxic

Reference: ChEMBL document CHEMBL4354840, “Discovery of a Small Side Cavity in Sphingosine Kinase 2 that Enhances Inhibitor Potency and Selectivity” (J Med Chem, 2020)
